Experimental data from ChEMBL document CHEMBL3856196, “3-(Benzodioxan-2-ylmethoxy)-2,6-difluorobenzamides bearing hydrophobic substituents at the 7-position of the benzodioxane nucleus potently inhibit methicillin-resistant Sa and Mtb cell division” (Eur J Med Chem, 2016).
Values after ≈ are worked out from the molar mass of the structure shown. Active and inactive are the calls of the source. The rule behind the calls is not given here.

Assays:
[1] = tested on: Staphylococcus aureus; assay: Antibacterial activity against […] Staphylococcus aureus ATCC 29213 after 16 hrs by spectrophotometric analysis; format: functional; conditions: ATCC 29213, 16 h
[2] = Therapeutic index, ratio of TD90 for human MRC5 cells to MBC for […] Staphylococcus aureus ATCC 29213; format: cell-based; conditions: read-out: TI
Method in brief: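 Ratio of TD₉₀ (MTT assay on MRC-5, 24 h exposure) to MBC against MRSA ATCC 29213 (LB tube assay, wash-out and overnight regrowth by OD600).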

[3] = Cytotoxicity against human MRC5 cells assessed as reduction in cell viability after 24 hrs by MTT assay; format: toxicity, cell-based; conditions: mrc5, 24 h
Method in brief: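 MRC-5 lung fibroblasts (DMEM, 10% heat-inactivated calf serum, 37 °C, 5% CO₂) at 10⁴ cells/well were exposed 24 h to twofold serial dilutions in DMEM. Then 1 mg/ml MTT in serum-free DMEM for 3 h, DMSO solubilisation, A570. Cytotoxicity % = 100 − (sample OD/untreated OD) × 100; TD₅₀/TD₉₀ are concentrations cutting viability 50/90%.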

[4] = tested on: Mycolicibacterium smegmatis; assay: Inhibition of FtsZ polymerization in GFP-tagged Mycobacterium smegmatis assessed as presence of elongated cells with enlarged bacterial pole at 0.5 ug/ml by fluorescence-based microscopic analysis
Method in brief: (§1)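 GFP-expressing M. smegmatis or M. tuberculosis grown at subMIC concentrations on glass coverslips in 7H9/ADC/Tween 80. Cells were fixed with phosphate-buffered 4% paraformaldehyde and examined by fluorescence microscopy at 100× for cell morphology.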

[5] = tested on: Mycobacterium tuberculosis; assay: Antitubercular activity against Mycobacterium tuberculosis H37Rv by Alamar blue assay; format: functional
Method in brief: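 M. tuberculosis in 7H9 medium with ADC and 0.05% Tween 80; MIC by microplate Alamar Blue assay.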

[6] = tested on: Mycobacterium tuberculosis; assay: Inhibition of FtsZ polymerization in GFP-tagged Mycobacterium tuberculosis assessed as presence of elongated cells with enlarged bacterial pole at 8 ug/ml by fluorescence-based microscopic analysis; method in brief: as §1
[7] = tested on: Enterococcus faecalis; assay: Antibacterial activity against vancomycin-susceptible Enterococcus faecalis clinical isolates after 24 hrs by CLSI […] broth microdilution method; format: functional; conditions: for MBC: read-out: MBC99.9
Method in brief: (§2)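 CLSI broth microdilution on clinical isolates. Log-phase bacteria in saline at 1–2 × 10⁵ CFU/mL were mixed with compounds diluted in LB, final 0.097–100 μg/mL, for 24 h at 37 °C. MIC is the lowest concentration with total growth inhibition. For MBC, clear wells were plated on sheep-blood agar for 18 h; >99.9% kill versus untreated control. Triplicate.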

[8] = tested on: Staphylococcus aureus; assay: Antibacterial activity against methicillin-susceptible Staphylococcus aureus clinical isolates after 24 hrs by CLSI […] broth microdilution method; format: functional; conditions: for MBC: read-out: MBC99.9; method in brief: as §2
[9] = target: T1, Cell division protein FtsZ (Staphylococcus aureus) (UniProt P0A031); assay: Inhibition of Staphylococcus aureus FtsZ assessed as alteration in septum formation at 0.25 ug/ml after 16 hrs by transmission electron microscopic analysis
T1 sequence (whole entry): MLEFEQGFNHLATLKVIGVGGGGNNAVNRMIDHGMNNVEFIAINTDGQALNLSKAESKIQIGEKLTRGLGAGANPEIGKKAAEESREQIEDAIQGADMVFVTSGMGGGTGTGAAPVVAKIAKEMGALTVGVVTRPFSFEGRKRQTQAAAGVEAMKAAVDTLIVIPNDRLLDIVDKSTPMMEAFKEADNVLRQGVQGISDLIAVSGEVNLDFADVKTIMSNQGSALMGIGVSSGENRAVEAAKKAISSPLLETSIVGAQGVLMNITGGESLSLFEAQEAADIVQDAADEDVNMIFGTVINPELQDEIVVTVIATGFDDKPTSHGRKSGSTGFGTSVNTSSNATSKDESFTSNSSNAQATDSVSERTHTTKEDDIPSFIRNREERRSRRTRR
Method in brief: (§3)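 S. aureus at 10⁹ cells/ml grown 16 h at 37 °C with compound, untreated control included. Cells were pelleted at 3100 × g for 5 min, fixed in 2.5% glutaraldehyde in 0.1 M Na cacodylate pH 7.4 for 1 h at 4 °C, post-fixed in 1% OsO₄ for 1 h at 4 °C, and examined by TEM for septum and ultrastructure.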

[10] = tested on: Staphylococcus aureus; assay: Antibacterial activity against methicillin-resistant Staphylococcus aureus clinical isolates after 24 hrs by CLSI […] broth microdilution method; format: functional; conditions: for MBC: read-out: MBC99.9; method in brief: as §2
[11] = target: T1, Cell division protein FtsZ (Staphylococcus aureus); assay: Inhibition of Staphylococcus aureus FtsZ assessed as increase in cell volume at 0.25 ug/ml after overnight incubation by phase-contrast light microscopic analysis
Method in brief: (§4)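 S. aureus grown overnight with compound at levels starting from the previously determined MIC. Untreated cultures served as negative control. Examined by phase-contrast microscopy at 630×.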

[12] = target: T1, Cell division protein FtsZ (Staphylococcus aureus); assay: Inhibition of Staphylococcus aureus FtsZ assessed as cellular desegregation at 0.25 ug/ml after overnight incubation by phase-contrast light microscopic analysis; method in brief: as §4
[13] = tested on: Enterococcus faecalis; assay: Antibacterial activity against vancomycin-resistant Enterococcus faecalis clinical isolates after 24 hrs by CLSI […] broth microdilution method; format: functional; conditions: for MBC: read-out: MBC99.9; method in brief: as §2
[14] = target: T1, Cell division protein FtsZ (Staphylococcus aureus); assay: Inhibition of Staphylococcus aureus FtsZ assessed as bacterial swelling at 0.25 ug/ml after overnight incubation by phase-contrast light microscopic analysis; method in brief: as §4
[15] = target: T1, Cell division protein FtsZ (Staphylococcus aureus); assay: Inhibition of Staphylococcus aureus FtsZ assessed as bacterial swelling at 0.5 ug/ml after overnight incubation by phase-contrast light microscopic analysis; method in brief: as §4
[16] = target: T1, Cell division protein FtsZ (Staphylococcus aureus); assay: Inhibition of Staphylococcus aureus FtsZ assessed as increase in cell volume at 0.5 ug/ml after overnight incubation by phase-contrast light microscopic analysis; method in brief: as §4
[17] = target: T1, Cell division protein FtsZ (Staphylococcus aureus); assay: Inhibition of Staphylococcus aureus FtsZ assessed as cellular desegregation at 0.5 ug/ml after overnight incubation by phase-contrast light microscopic analysis; method in brief: as §4
[18] = target: T1, Cell division protein FtsZ (Staphylococcus aureus); assay: Inhibition of Staphylococcus aureus FtsZ assessed as increase in cell volume at 1 ug/ml after overnight incubation by phase-contrast light microscopic analysis; method in brief: as §4
[19] = target: T1, Cell division protein FtsZ (Staphylococcus aureus); assay: Inhibition of Staphylococcus aureus FtsZ assessed as bacterial swelling at 1 ug/ml after overnight incubation by phase-contrast light microscopic analysis; method in brief: as §4
[20] = target: T1, Cell division protein FtsZ (Staphylococcus aureus); assay: Inhibition of Staphylococcus aureus FtsZ assessed as cellular desegregation at 1 ug/ml after overnight incubation by phase-contrast light microscopic analysis; method in brief: as §4
[21] = target: T1, Cell division protein FtsZ (Staphylococcus aureus); assay: Inhibition of Staphylococcus aureus FtsZ assessed as cellular desegregation at 1 ug/ml after 16 hrs by transmission electron microscopic analysis; method in brief: as §3
[22] = tested on: Mycolicibacterium smegmatis; assay: Inhibition of FtsZ polymerization in GFP-tagged Mycobacterium smegmatis assessed as presence of elongated cells with enlarged bacterial pole at 4 ug/ml by fluorescence-based microscopic analysis; method in brief: as §1
[23] = tested on: Staphylococcus aureus; assay: Antibacterial activity against methicillin-susceptible Staphylococcus aureus; format: functional
[24] = target: T1, Cell division protein FtsZ (Staphylococcus aureus); assay: Inhibition of Staphylococcus aureus FtsZ assessed as alteration in septum formation at 0.5 ug/ml after 16 hrs by transmission electron microscopic analysis; method in brief: as §3
[25] = tested on: Mycobacterium tuberculosis; assay: Inhibition of FtsZ polymerization in GFP-tagged Mycobacterium tuberculosis assessed as presence of elongated cells with enlarged bacterial pole at 4 ug/ml by fluorescence-based microscopic analysis; method in brief: as §1

C=Cc1ccc2c(c1)OC(COc1ccc(F)c(C(N)=O)c1F)CO2 (stereo unspecified)
MBC [1]: 1.25 µg/mL (≈ 3.6 µM)
MIC [1]: 0.625 µg/mL (≈ 1.8 µM)
selectivity ratio [2]: > 640
TD90 [3]: > 800 µg/mL

CS(=O)(=O)Nc1ccc2c(c1)OC(COc1ccc(F)c(C(N)=O)c1F)CO2 (stereo unspecified)
MIC [1]: > 100 µg/mL

CCCCCCCCCOc1ccc(F)c(C(N)=O)c1F
inhibition [4]: Active
MBC [1]: 1 µg/mL (≈ 3.34 µM)
MIC [1]: 1 µg/mL (≈ 3.34 µM)
selectivity ratio [2]: > 200
MIC [5]: 16 µg/mL (≈ 53.4 µM)
inhibition [6]: Active
TD90 [3]: > 200 µg/mL
MIC90 [7]: 6.25 µg/mL (≈ 20.9 µM)
MBC [7]: 12.5 µg/mL (≈ 41.8 µM)
MIC90 [8]: 0.19 µg/mL
MBC [8]: 0.19 µg/mL
inhibition [9]: Active
MIC90 [10]: 0.39 µg/mL
MBC [10]: 0.78 µg/mL (≈ 2.61 µM)
inhibition [11]: Active
inhibition [12]: Active
MIC90 [13]: 12.5 µg/mL (≈ 41.8 µM)
MBC [13]: 25 µg/mL (≈ 83.5 µM)
inhibition [14]: Active

C#Cc1ccc2c(c1)OC(COc1ccc(F)c(C(N)=O)c1F)CO2 (stereo unspecified)
inhibition [15]: Active
inhibition [16]: Active
MBC [1]: 0.625 µg/mL (≈ 1.81 µM)
MIC [1]: 0.313 µg/mL (≈ 0.906 µM)
selectivity ratio [2]: 640
inhibition [17]: Active
TD90 [3]: 400 µg/mL

NC(=O)c1c(F)ccc(OCC2CCc3ccccc3O2)c1F (stereo unspecified)
MBC [1]: 5 µg/mL (≈ 15.7 µM)
MIC [1]: 5 µg/mL (≈ 15.7 µM)

NC(=O)c1c(F)ccc(OCC2COc3ccccc3C2)c1F (stereo unspecified)
MBC [1]: 100 µg/mL (≈ 313 µM)
MIC [1]: 100 µg/mL (≈ 313 µM)

COC(=O)c1ccc2c(c1)OC(COc1ccc(F)c(C(N)=O)c1F)CO2 (stereo unspecified)
MBC [1]: 0.625 µg/mL (≈ 1.65 µM)
MIC [1]: 0.625 µg/mL (≈ 1.65 µM)
selectivity ratio [2]: > 1280
inhibition [18]: Active
TD90 [3]: > 1280 µg/mL
inhibition [19]: Active
inhibition [20]: Active
inhibition [21]: Active

NC(=O)c1c(F)ccc(OC(CO)COc2ccccc2)c1F (stereo unspecified)
MIC [1]: > 100 µg/mL

NC(=O)c1c(F)ccc(OCC2CCc3ccccc3C2)c1F (stereo unspecified)
MIC [1]: > 100 µg/mL

NC(=O)c1c(F)ccc(OC[C@@H]2COc3ccc(Cl)cc3O2)c1F
inhibition [16]: Active
MIC [5]: 8 µg/mL (≈ 22.5 µM)
inhibition [22]: Active
MIC90 [23]: 0.7 µM (≈ 0.249 µg/mL)
MIC90 [7]: 25 µg/mL (≈ 70.3 µM)
MBC [7]: 50 µg/mL (≈ 141 µM)
MIC90 [8]: 0.5 µM
MBC [8]: 1 µM
MIC90 [10]: 1 µM
MBC [10]: 0.78 µg/mL (≈ 2.19 µM)
MIC90 [13]: 25 µg/mL (≈ 70.3 µM)
MBC [13]: 50 µg/mL (≈ 141 µM)
inhibition [24]: Active
inhibition [25]: Active

NC(=O)c1c(F)ccc(OCC2COc3ccc(I)cc3O2)c1F (stereo unspecified)
MBC [1]: 0.625 µg/mL (≈ 1.4 µM)
MIC [1]: 0.313 µg/mL (≈ 0.7 µM)
selectivity ratio [2]: > 1280
TD90 [3]: > 800 µg/mL
MIC90 [7]: 6.25 µg/mL (≈ 14 µM)
MBC [7]: 12.5 µg/mL (≈ 28 µM)
MIC90 [8]: 0.78 µg/mL
MBC [8]: 3.12 µg/mL
MIC90 [10]: 0.39 µg/mL
MBC [10]: 1.56 µg/mL (≈ 3.49 µM)
MIC90 [13]: 6.25 µg/mL (≈ 14 µM)
MBC [13]: 25 µg/mL (≈ 55.9 µM)
